The source made the active and inactive calls. No cut-off for these calls is given here.
Key:
SN12C = experiment: Cytotoxicity against human SN12C cells assessed as cell growth at 10 uM; format: functional; settings: read-out: Activity
SNB-75 = experiment: Cytotoxicity against human SNB75 cells assessed as cell growth at 10 uM; format: functional; settings: read-out: Activity
NCI-H23 = experiment: Cytotoxicity against human NCI-H23 cells assessed as cell growth at 10 uM; format: functional; settings: read-out: Activity
HOP-62 = experiment: Cytotoxicity against human HOP62 cells assessed as cell growth at 10 uM; format: functional; settings: read-out: Activity
SK-MEL-28 = experiment: Cytotoxicity against human SK-MEL-28 cells assessed as cell growth at 10 uM; format: functional; settings: read-out: Activity
SK-OV-3 = experiment: Cytotoxicity against human SKOV3 cells assessed as cell growth at 10 uM; format: functional; settings: read-out: Activity
PC-3 = experiment: Cytotoxicity against human PC3 cells assessed as cell growth at 10 uM; format: functional; settings: read-out: Activity
RPMI-8226 = experiment: Cytotoxicity against human RPMI8226 cells assessed as cell growth at 10 uM; format: functional; settings: read-out: Activity
SR = experiment: Cytotoxicity against human SR cells assessed as cell growth at 10 uM; format: functional; settings: read-out: Activity
SNB-19 = experiment: Cytotoxicity against human SNB19 cells assessed as cell growth at 10 uM; format: functional; settings: read-out: Activity
NCI-H322M = experiment: Cytotoxicity against human NCI-H322M cells assessed as cell growth at 10 uM; format: functional; settings: read-out: Activity
A549 = experiment: Cytotoxicity against human A549/ATCC cells assessed as cell growth at 10 uM; format: functional; settings: read-out: Activity
CAKI-1 = experiment: Cytotoxicity against human Caki1 cells assessed as cell growth at 10 uM; format: functional; settings: read-out: Activity
M14 = experiment: Cytotoxicity against human M14 cells assessed as cell growth at 10 uM; format: functional; settings: read-out: Activity
UACC-257 = experiment: Cytotoxicity against human UACC257 cells assessed as cell growth at 10 uM; format: functional; settings: read-out: Activity
OVCAR-8 = experiment: Cytotoxicity against human OVCAR8 cells assessed as cell growth at 10 uM; format: functional; settings: read-out: Activity
MDA-MB-435 = experiment: Cytotoxicity against human MDA-MB-435 cells assessed as cell growth at 10 uM; format: functional; settings: read-out: Activity
A498 = experiment: Cytotoxicity against human A498 cells assessed as cell growth at 10 uM; format: functional; settings: read-out: Activity
SK-MEL-2 = experiment: Cytotoxicity against human SK-MEL-2 cells assessed as cell growth at 10 uM; format: functional; settings: read-out: Activity
CCRF-CEM = experiment: Cytotoxicity against human CCRF-CEM cells assessed as cell growth at 10 uM; format: functional; settings: read-out: Activity
UO-31 = experiment: Cytotoxicity against human UO31 cells assessed as cell growth at 10 uM; format: functional; settings: read-out: Activity
HOP-92 = experiment: Cytotoxicity against human HOP92 cells assessed as cell growth at 10 uM; format: functional; settings: read-out: Activity
K562 [1] = experiment: Cytotoxicity against human K562 cells assessed as cell growth at 10 uM; format: functional; settings: read-out: Activity
HCT-116 = experiment: Cytotoxicity against human HCT116 cells assessed as cell growth at 10 uM; format: functional; settings: read-out: Activity
COLO 205 = experiment: Cytotoxicity against human COLO205 cells assessed as cell growth at 10 uM; format: functional; settings: read-out: Activity
[2] = target: DNA topoisomerase 2-alpha (Homo sapiens) (UniProt P11388); experiment: Inhibition of full-length human recombinant topoisomerase 2-alpha mediated relaxation and cleavage of supercoiled pBR322 plasmid DNA to linear DNA by ethidium bromide staining based gel electrophoresis assay
Chain of DNA topoisomerase 2-alpha (Homo sapiens) (P11388 whole entry): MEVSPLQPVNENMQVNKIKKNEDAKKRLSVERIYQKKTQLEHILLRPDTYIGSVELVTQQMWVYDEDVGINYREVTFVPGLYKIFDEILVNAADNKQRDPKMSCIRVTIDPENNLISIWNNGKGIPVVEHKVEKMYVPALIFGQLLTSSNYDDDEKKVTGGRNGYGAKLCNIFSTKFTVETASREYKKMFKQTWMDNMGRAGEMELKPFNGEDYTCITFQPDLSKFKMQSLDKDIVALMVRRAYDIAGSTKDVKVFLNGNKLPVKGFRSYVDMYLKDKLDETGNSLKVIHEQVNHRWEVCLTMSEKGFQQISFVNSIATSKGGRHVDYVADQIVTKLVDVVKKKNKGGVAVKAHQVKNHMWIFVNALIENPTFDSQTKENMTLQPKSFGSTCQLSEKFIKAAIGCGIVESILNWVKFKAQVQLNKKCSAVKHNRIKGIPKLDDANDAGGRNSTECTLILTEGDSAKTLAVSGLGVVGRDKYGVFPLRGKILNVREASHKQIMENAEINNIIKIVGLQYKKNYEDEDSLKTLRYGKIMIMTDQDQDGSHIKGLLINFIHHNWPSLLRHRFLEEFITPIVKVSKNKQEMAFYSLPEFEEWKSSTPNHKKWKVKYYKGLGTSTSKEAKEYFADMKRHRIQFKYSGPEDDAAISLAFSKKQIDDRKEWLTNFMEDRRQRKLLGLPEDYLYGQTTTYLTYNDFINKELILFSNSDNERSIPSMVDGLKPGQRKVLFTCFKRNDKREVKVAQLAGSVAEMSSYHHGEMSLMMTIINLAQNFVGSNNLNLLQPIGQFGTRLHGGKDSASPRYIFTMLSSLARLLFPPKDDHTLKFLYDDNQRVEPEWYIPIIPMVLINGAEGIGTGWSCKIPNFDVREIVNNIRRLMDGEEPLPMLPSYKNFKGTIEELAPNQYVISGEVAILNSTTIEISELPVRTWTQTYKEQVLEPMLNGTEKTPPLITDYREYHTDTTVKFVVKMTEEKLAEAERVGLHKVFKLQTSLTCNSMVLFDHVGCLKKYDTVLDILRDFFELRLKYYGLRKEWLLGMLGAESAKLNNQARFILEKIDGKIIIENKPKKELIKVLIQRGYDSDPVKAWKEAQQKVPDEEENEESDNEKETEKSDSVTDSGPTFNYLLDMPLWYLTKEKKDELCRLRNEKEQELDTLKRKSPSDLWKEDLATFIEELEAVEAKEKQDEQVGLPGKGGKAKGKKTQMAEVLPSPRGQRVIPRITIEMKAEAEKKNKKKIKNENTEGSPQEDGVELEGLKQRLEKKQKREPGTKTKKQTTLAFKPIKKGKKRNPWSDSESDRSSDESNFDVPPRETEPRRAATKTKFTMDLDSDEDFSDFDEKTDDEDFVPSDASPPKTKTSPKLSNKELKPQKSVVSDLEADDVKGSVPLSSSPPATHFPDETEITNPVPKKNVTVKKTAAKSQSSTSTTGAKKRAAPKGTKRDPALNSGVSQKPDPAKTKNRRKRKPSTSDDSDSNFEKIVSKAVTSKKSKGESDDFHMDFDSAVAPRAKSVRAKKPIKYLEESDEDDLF
How it was run: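 Recombinant full-length human topoisomerase IIα with supercoiled pBR322 DNA at 37 °C. Components mixed on ice before drug addition. Complexes trapped with SDS; products run on ethidium bromide gels. Linear DNA identified against a HindIII-linearized marker; repeated on three days.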

UACC-62 = experiment: Cytotoxicity against human UACC62 cells assessed as cell growth at 10 uM; format: functional; settings: read-out: Activity
NCI-H226 = experiment: Cytotoxicity against human NCI-H226 cells assessed as cell growth at 10 uM; format: functional; settings: read-out: Activity
Malme-3M = experiment: Cytotoxicity against human MALME-3M cells assessed as cell growth at 10 uM; format: functional; settings: read-out: Activity
HL-60(TB) = experiment: Cytotoxicity against human HL-60(TB) cells assessed as cell growth at 10 uM; format: functional; settings: read-out: Activity
HCT-15 = experiment: Cytotoxicity against human HCT15 cells assessed as cell growth at 10 uM; format: functional; settings: read-out: Activity
OVCAR-4 = experiment: Cytotoxicity against human OVCAR4 cells assessed as cell growth at 10 uM; format: functional; settings: read-out: Activity
BT-549 = experiment: Cytotoxicity against human BT549 cells assessed as cell growth at 10 uM; format: functional; settings: read-out: Activity
SF-539 = experiment: Cytotoxicity against human SF539 cells assessed as cell growth at 10 uM; format: functional; settings: read-out: Activity
U-251 = experiment: Cytotoxicity against human U251 cells assessed as cell growth at 10 uM; format: functional; settings: read-out: Activity
SK-MEL-5 = experiment: Cytotoxicity against human SK-MEL-5 cells assessed as cell growth at 10 uM; format: functional; settings: read-out: Activity
SF-268 = experiment: Cytotoxicity against human SF268 cells assessed as cell growth at 10 uM; format: functional; settings: read-out: Activity
[3] = Cytotoxicity against human NCI-ADR-RES cells assessed as cell growth at 10 uM; format: functional; settings: read-out: Activity
MDA-MB-468 = experiment: Cytotoxicity against human MDA-MB-468 cells assessed as cell growth at 10 uM; format: functional; settings: read-out: Activity
[4] = Cytotoxicity against human Hs578T cells assessed as cell growth at 10 uM; format: functional; settings: Hs-578T, read-out: Activity
TK-10 = experiment: Cytotoxicity against human TK10 cells assessed as cell growth at 10 uM; format: functional; settings: read-out: Activity
T47D = experiment: Cytotoxicity against human T47D cells assessed as cell growth at 10 uM; format: functional; settings: read-out: Activity
HT-29 = experiment: Cytotoxicity against human HT-29 cells assessed as cell growth at 10 uM; format: functional; settings: read-out: Activity
MCF7 = experiment: Cytotoxicity against human MCF7 cells assessed as cell growth at 10 uM; format: functional; settings: read-out: Activity
[5] = target: DNA topoisomerase 2-alpha (Homo sapiens) (UniProt P11388); experiment: Inhibition of full-length human recombinant topoisomerase 2-alpha-mediated decatenation activity of kDNA by ethidium bromide based gel-assay
[6] = Cytotoxicity against etoposide-resistant human K/VP.5 cells assessed as cell growth inhibition after 72 hrs by MTS assay; format: functional, cell-based; settings: K/VP.5, 72 h
How it was run: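 K/VP.5 cells are a K562-derived subline, 26-fold etoposide-resistant, with decreased topoisomerase IIα mRNA and protein. Cells were grown in suspension in αMEM with 10% fetal calf serum. Drugs were given from DMSO stocks, with final DMSO typically 0.4% or less. Read-out was MTS absorbance after 72 h. Typically nine concentrations were run in duplicate on two days. IC50 came from a four-parameter logistic fit.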

NCI-H460 = experiment: Cytotoxicity against human NCI-H460 cells assessed as cell growth at 10 uM; format: functional; settings: read-out: Activity
RXF 393 = experiment: Cytotoxicity against human RXF393 cells assessed as cell growth at 10 uM; format: functional; settings: read-out: Activity
KM12 = experiment: Cytotoxicity against human KM12 cells assessed as cell growth at 10 uM; format: functional; settings: read-out: Activity
OVCAR-5 = experiment: Cytotoxicity against human OVCAR5 cells assessed as cell growth at 10 uM; format: functional; settings: read-out: Activity
SW-620 = experiment: Cytotoxicity against human SW620 cells assessed as cell growth at 10 uM; format: functional; settings: read-out: Activity
OVCAR-3 = experiment: Cytotoxicity against human OVCAR3 cells assessed as cell growth at 10 uM; format: functional; settings: read-out: Activity
ACHN = experiment: Cytotoxicity against human ACHN cells assessed as cell growth at 10 uM; format: functional; settings: read-out: Activity
786-0 = experiment: Cytotoxicity against human 786-0 cells assessed as cell growth at 10 uM; format: functional; settings: read-out: Activity
DU-145 = experiment: Cytotoxicity against human DU145 cells assessed as cell growth at 10 uM; format: functional; settings: read-out: Activity
SF-295 = experiment: Cytotoxicity against human SF295 cells assessed as cell growth at 10 uM; format: functional; settings: read-out: Activity
IGROV-1 = experiment: Cytotoxicity against human IGROV1 cells assessed as cell growth at 10 uM; format: functional; settings: read-out: Activity
HCC 2998 = experiment: Cytotoxicity against human HCC2998 cells assessed as cell growth at 10 uM; format: functional; settings: read-out: Activity
K562 [7] = experiment: Relative resistance, ratio of IC50 for etoposide-resistant human K/VP.5 cells to IC50 for human K562 cells; format: functional
MDA-MB-231 = experiment: Cytotoxicity against human MDA-MB-231/ATCC cells assessed as cell growth at 10 uM; format: functional; settings: read-out: Activity
MOLT-4 = experiment: Cytotoxicity against human MOLT4 cells assessed as cell growth at 10 uM; format: functional; settings: read-out: Activity
K562 [8] = experiment: Cytotoxicity against human K562 cells assessed as cell growth inhibition after 72 hrs by MTS assay; format: functional, cell-based; settings: K562, 72 h

`COc1cc([C@@H]2c3cc4c(cc3[C@@H](NC(=O)CN3CCN(CCCN5CCN(CC(=O)N[C@@H]6c7cc8c(cc7[C@@H](c7cc(OC)c(O)c(OC)c7)[C@H]7C(=O)OC[C@@H]76)OCO8)CC5)CC3)[C@H]3COC(=O)[C@H]23)OCO4)cc(OC)c1O` gave a growth at 10 µM (SN12C) of 57.8%, a growth at 10 µM (SNB-75) of 66.8% and a growth at 10 µM (NCI-H23) of 84.2%. It also gave a growth at 10 µM (HOP-62) of 75.9%, a growth at 10 µM (SK-MEL-28) of 85.9% and a growth at 10 µM (SK-OV-3) of 96.7%. It also gave a growth at 10 µM (PC-3) of 79.8%, a growth at 10 µM (RPMI-8226) of 63.4% and a growth at 10 µM (SR) of 15.2%. The growth at 10 µM (SNB-19) was 59.3%, the growth at 10 µM (NCI-H322M) was 104% and the growth at 10 µM (A549) was 47%. The growth at 10 µM (CAKI-1) was 97%, the growth at 10 µM (M14) was 95.4% and the growth at 10 µM (UACC-257) was 79.7%. The growth at 10 µM (OVCAR-8) was 95.5%, the growth at 10 µM (MDA-MB-435) was 88.6% and the growth at 10 µM (A498) was 65%. For the same compound, the growth at 10 µM (SK-MEL-2) was 101%, the growth at 10 µM (CCRF-CEM) was 12.8% and the growth at 10 µM (UO-31) was 93.1%. The growth at 10 µM (HOP-92) was 65.7%, the growth at 10 µM (K562 [1]) was 61.9% and the growth at 10 µM (HCT-116) was 64.6%. For the same compound, the growth at 10 µM (COLO 205) was 53.9%, the “Effect on topoisomerase 2-alpha DNA cleavage (qualitative)” value [2] was “Dose-dependent effect” and the growth at 10 µM (UACC-62) was 56.4%. For the same compound, the growth at 10 µM (NCI-H226) was 86%, the growth at 10 µM (Malme-3M) was 68.1% and the growth at 10 µM (HL-60(TB)) was 26.7%. The growth at 10 µM (HCT-15) was 98.6%, the growth at 10 µM (OVCAR-4) was 95.6% and the growth at 10 µM (BT-549) was 69.6%. The growth at 10 µM (SF-539) was 77.8%, the growth at 10 µM (U-251) was 45.1% and the growth at 10 µM (SK-MEL-5) was 77.6%. The growth at 10 µM (SF-268) was 69.6%, the growth at 10 µM [3] was 103% and the growth at 10 µM (MDA-MB-468) was 93.8%. The growth at 10 µM [4] was 95.2%, the growth at 10 µM (TK-10) was 88.7% and the growth at 10 µM (T47D) was 56.9%. The growth at 10 µM (HT-29) was 89.5%, the growth at 10 µM (MCF7) was 26% and the inhibition [5] was “Active”. For the same compound, the IC50 [6] was 7.5 µM, the growth at 10 µM (NCI-H460) was 24.3% and the growth at 10 µM (RXF 393) was 90.2%. The growth at 10 µM (KM12) was 87.9%, the growth at 10 µM (OVCAR-5) was 102% and the growth at 10 µM (SW-620) was 54.9%. The growth at 10 µM (OVCAR-3) was 98.2%, the growth at 10 µM (ACHN) was 92.5% and the growth at 10 µM (786-0) was 95.9%. The growth at 10 µM (DU-145) was 83.5%, the growth at 10 µM (SF-295) was 94.5% and the growth at 10 µM (IGROV-1) was 71.8%. The growth at 10 µM (HCC 2998) was 97.8%, the “Ratio IC50” value (K562 [7]) was 14.2 and the growth at 10 µM (MDA-MB-231) was 93.9%. It also gave a growth at 10 µM (MOLT-4) of 10.9% and an IC50 (K562 [8]) of 0.525 µM.
